Assay results taken from the array DNA melting data of Ke et al. (doi:10.1101/2024.01.08.574731).

Legend:
[1] = melting temperature; fluorescence melt of hairpins on a sequencing array, two-state fit, raised by 9.35 °C to match UV melts; conditions: sodium 0.088 M
Procedure, shortened: (§1)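 Folding enthalpy and melting temperature come from bootstrapped two-state fits to Cy3 fluorescence of library hairpins carrying annealed Cy3 and quencher oligos on a sequenced MiSeq flow cell. Imaging was done in 50 mM Na-HEPES pH 8.0, 25 mM NaCl, stepping by 2.5 °C up to 60 °C, and signals were normalised to pre-quench Cy3 and to control constructs. Results of four replicates were combined by inverse variance, and fitted temperatures were raised by 9.35 °C to match UV melts.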

[2] = folding enthalpy; higher = less favourable; fluorescence melt of hairpins on a sequencing array, two-state fit; conditions: sodium 0.088 M
Procedure, shortened: as §1

Sequence | Tm [1] [°C] | folding enthalpy [2] [kcal/mol]
GCCGGCGAAAGCCACGGC ((((((....)))..))) | 63.4 | -21.5
GCCGGCGAAAGCCTTGGC ((((((....)))..))) | 54.8 | -20.8
GCCGGCGGAAACGCCGAC (.(((((....))))).) | 59.4 | -10.3
GCCGGGCGAAAGCCAAGC ((..(((....)))..)) | 46.8 | -14.5
GCCGGGCGAAAGCCTAGC ((..(((....)))..)) | 44.1 | -13.6
GCCGGGGGAAACCCTGGC (((.(((....))).))) | 65.4 | -40.9
GCCGGGTCGAAAGACGGC (((..(((....)))))) | 54.9 | -31
GCCGGTCCGAAAGGAGGC (((..(((....)))))) | 48 | -21.9
GCCGGTGCGAAAGCAGGC (((..(((....)))))) | 56.8 | -17.1
GCCGGTGGAAACGTCGGC ((((..(....)..)))) | 52.3 | -42
GCCGTAGGAAACCACGGC (((((.(....).))))) | 54.4 | -34.2
GCCGTAGGAAACTACAGC ((.((((....)))).)) | 39.6 | -11.7
GCCGTCGAAAGACCCGGC ((((((....)))..))) | 47.9 | -18.3
GCCGTCGAAAGACCTGGC ((((((....)))..))) | 44.7 | -19.8
GCCGTCGAAAGACGAGGC ((((((....)))..))) | 55.5 | -17.8
GCCGTCGAAAGACTCGGC ((((((....)))..))) | 48.8 | -23.8
GCCGTCGAAAGACTTGGC ((((((....)))..))) | 50.5 | -17.2
GCCGTCGCGAAAGCGGGC (((..(((....)))))) | 54.5 | -17.9
GCCGTGCGAAAGCAACGC ((..(((....)))..)) | 54.1 | -10.9
GCCGTGCGAAAGCACCGC ((.((((....)))).)) | 55.8 | -16
GCCGTGCGAAAGCACTGC ((.((((....)))).)) | 61.8 | -14.4
GCCGTGCGAAAGCCCCGC ((.(.((....)).).)) | 29.3 | -9.26
GCCGTGCGAAAGCGTGGC (((..((....))..))) | 63.4 | -37.1

Sequence | Tm [1] [°C] | folding enthalpy [2] [kcal/mol]
GCCGTGCGAAAGCTCAGC ((.(.((....)).).)) | 40.4 | -15.4
GCCGTGCGAAAGCTCTGC ((.(.((....)).).)) | 37.7 | -12.2
GCCGTGGGAAACTACGGC (((((.(....).))))) | 61.1 | -42.8
GCCGTGTCGAAAGACGGC (((..(((....)))))) | 58.9 | -31.4
GCCGTTCGAAAGAAAGGC (((.(((....))).))) | 59.3 | -28.8
GCCGTTCGAAAGAATGGC (((.(((....))).))) | 62.6 | -40.1
GCCGTTGGAAACAATGGC (((.(((....))).))) | 55.8 | -36.6
GCCGTTTCGAAAGAAGGC (((..(((....)))))) | 44.3 | -22.4
GCCTAAACGAAAGTTGGC (((..(((....)))))) | 46.7 | -24.9
GCCTAAGCGAAAGCTGGC (((..(((....)))))) | 52.3 | -24.3
GCCTACGAAAGTAAAGGC ((((((....)))..))) | 50.2 | -41.2
GCCTACGAAAGTAATGGC ((((((....)))..))) | 45.3 | -24.8
GCCTACGAAAGTAGGGC ((((((....))).))) | 61.8 | -16.4
GCCTACGGAAACGCAAGC ((.(.((....)).).)) | 26.9 | -11.9
GCCTACGGAAACGTGGGC (((.(((....))).))) | 58.6 | -39.2
GCCTAGAAATAGGC (((((....))))) | 49.8 | -29.2
GCCTAGACGAAAGTCGGC (((..(((....)))))) | 53.3 | -21.6
GCCTAGCGAAAGCCCGGC (((..((....))..))) | 42.7 | -17.4
GCCTAGGGAAACCTAAGC ((.((((....)))).)) | 31.6 | -14.7
GCCTAGGGAAACCTAGAC (.(((((....))))).) | 35.4 | -19.6
GCCTATCGAAAGATGGGC (((.(((....))).))) | 60.1 | -34.6
GCCTATGAAAATAGGC ((((((....)))))) | 58.9 | -34
GCCTATGGAAACATAGGC (((((((....))))))) | 66 | -33.8

Sequence | Tm [1] [°C] | folding enthalpy [2] [kcal/mol]
GCCTCACCGAAAGGTGGC (((..(((....)))))) | 48.9 | -8.02
GCCTCAGCGAAAGCTGGC (((..(((....)))))) | 50.9 | -8.88
GCCTCAGGAAACCAAGGC ((((..(....)..)))) | 33.2 | -28.6
GCCTCAGGAAACCGAGGC (((((.(....).))))) | 53.5 | -45.1
GCCTCCCCGAAAGGGGGC (((..(((....)))))) | 52.5 | -9.45
GCCTCCCGAAAGGGCGGC (((.(((....))).))) | 61.3 | -34.4
GCCTCCGAAAGGAAGGC ((((((....))).))) | 62 | -31.9
GCCTCCGAAAGGACGGC ((((((....))).))) | 56.5 | -30.9
GCCTCCGAAAGGAGAGGC ((((((....)))..))) | 54.8 | -20.4
GCCTCCGAAAGGATGGGC ((((((....)))..))) | 50 | -41.9
GCCTCCGAAAGGATTGGC ((((((....)))..))) | 47.4 | -19.7
GCCTCCGGAAACGGAGAC (.(((((....))))).) | 47 | -15.8
GCCTCGCCGAAAGGCGGC (((..(((....)))))) | 55.4 | -5.04
GCCTCGCGAAAGCAAAGC ((.(.((....)).).)) | 28.4 | -9.86
GCCTCGCGAAAGCCAGGC ((((.((....)).)))) | 58.2 | -23.5
GCCTCGCGAAAGCCTGGC (((..((....))..))) | 46.5 | -22.9
GCCTCGCGAAAGCGCCGC ((..(((....)))..)) | 36.1 | -14.3
GCCTCGCGAAAGCGTAGC ((..(((....)))..)) | 44 | -11.8
GCCTCGCGAAAGCGTTGC ((..(((....)))..)) | 39.9 | -15.7
GCCTCGGGAAACCGAGAC (.(((((....))))).) | 46.2 | -15.8
GCCTCTCCGAAAGGAGGC (((..(((....)))))) | 52.9 | -12.4
GCCTCTCGAAAGAGGGC (((.(((....)))))) | 54.4 | -30.6
GCCTCTCGAAAGAGGGGC (((.(((....))).))) | 63.2 | -34.1

Sequence | Tm [1] [°C] | folding enthalpy [2] [kcal/mol]
GCCTGACCGAAAGGTGGC (((..(((....)))))) | 51.2 | -23.4
GCCTGACGAAAGTCCGGC (((.(((....))).))) | 56.7 | -41.4
GCCTGAGGAAACTCAGAC (.(((((....))))).) | 40.7 | -16.7
GCCTGATCGAAAGATGGC (((..(((....)))))) | 41.9 | -25.2
GCCTGCCGAAAGGCCGGC (((.(((....))).))) | 64.3 | -22.4
GCCTGCGAAAGCACAGGC ((((((....)))..))) | 55.5 | -24
GCCTGCGAAAGCATTGGC ((((((....)))..))) | 50.9 | -21.2
GCCTGCTCGAAAGAGGGC (((..(((....)))))) | 44.5 | -15.7
GCCTGGACGAAAGTCGGC (((..(((....)))))) | 51.2 | -22.6
GCCTGGCGAAAGCAACGC ((.(.((....)).).)) | 23.9 | -4.54
GCCTGGCGAAAGCCCCGC ((..(((....)))..)) | 36.3 | -8.33
GCCTGGCGAAAGCGAAGC ((.(.((....)).).)) | 31.9 | -7.77
GCCTGGCGAAAGCGATGC ((.(.((....)).).)) | 37 | -6.61
GCCTGGCGAAAGCGTGGC (((..((....))..))) | 58.9 | -24.3
GCCTGTGGAAACATAGGC ((((.((....)).)))) | 52.4 | -42.2
GCCTGTTCGAAAGAAGGC (((..(((....)))))) | 38.8 | -25.6
GCCTTACGAAAGTAGGC (((.(((....)))))) | 54.2 | -29.1
GCCTTAGGAAACTAAGGC (((((((....))))))) | 60.3 | -37
GCCTTCACGAAAGTGGGC (((..(((....)))))) | 46.6 | -18.6
GCCTTCCGAAAGGACGGC (((.(((....))).))) | 57.3 | -41.6
GCCTTCCGAAAGGAGGGC (((.(((....))).))) | 62.2 | -37
GCCTTCGAAAGAAACGGC ((((((....)))..))) | 36.2 | -23.7
